From ChEMBL document CHEMBL4261518, “Side chain-functionalized aniline-derived ursolic acid derivatives as multidrug resistance reversers that block the nuclear factor-kappa B (NF-κB) pathway and cell proliferation” (Medchemcomm, 2017)

Legend:
MGC-803 = assay: Cytotoxicity against human MGC803 cells after 48 hrs by MTT assay; format: functional, cell-based; conditions: MGC-803, 48 h
Outline: (§1)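 Cells grown overnight in DMEM + 10% FBS at 37 °C under 5% CO2, then given a range of compound concentrations for 48 h. MTT added for about 4 h, medium replaced by DMSO, absorbance read at 570/630 nm. IC50 reported as mean ± SD of five independent experiments.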

[1] = Cytotoxicity against human SPCA2 cells after 48 hrs by MTT assay; format: functional, cell-based; conditions: SPCA2, 48 h; outline: as §1
NCI-H460 [2] = assay: Cytotoxicity against human NCI-H460 cells after 48 hrs by MTT assay; format: functional, cell-based; conditions: NCI-H460, 48 h; outline: as §1
A549 = assay: Cytotoxicity against human A549 cells after 48 hrs by MTT assay; format: functional, cell-based; conditions: A549, 48 h; outline: as §1
T-24 = assay: Cytotoxicity against human T24 cells after 48 hrs by MTT assay; format: functional, cell-based; conditions: T-24, 48 h; outline: as §1
L02 = assay: Cytotoxicity against human HL7702 cells after 48 hrs by MTT assay; format: cell-based; conditions: L02, 48 h; outline: as §1
[3] = Inhibition of TNFalpha-induced NF-kB (unknown origin) activation expressed in human NCI-H460 cells after 7 hrs by luciferase reporter gene assay; format: cell-based; conditions: NCI-H460, 7 h
Outline: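 NCI-H460 cells transiently co-transfected with pNF-κB-Luc reporter and pSV-β-galactosidase internal control by lipofectamine. Medium changed after 6 h, then 6 h further culture. TNF-α (15 ng ml–1) plus compound given together for 7 h. Luciferase ratio to TNF-α-only cells, corrected for non-TNF background and viability. IC50 from sigmoidal variable-slope fit.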

NCI-H460 [4] = assay: Cytotoxicity against human NCI-H460 cells harboring pNF-kB-Luc assessed as reduction in cell viability after 7 hrs by MTT assay relative to control; parameters: concentration or dose not given beside the values; conditions: nci-h460, 7 h
[5] = Cytotoxicity against human NCI-H460/DOX cells after 48 hrs by MTT assay; format: functional, cell-based; conditions: NCI-H460, 48 h; outline: as §1
[6] = Resistant factor, ratio of IC50 for human NCI-H460/DOX cells to IC50 for human NCI-H460 cells; format: functional
HepG2 = assay: Cytotoxicity against human HepG2 cells after 48 hrs by MTT assay; format: functional, cell-based; conditions: HepG2, 48 h; outline: as §1
[7] = Cytotoxicity against human HepG2/DOX cells after 48 hrs by MTT assay; format: functional, cell-based; outline: as §1
[8] = Resistant factor, ratio of IC50 for human HepG2/DOX cells to IC50 for human HepG2 cells; format: functional

SMILES	IC50 (MGC-803)	IC50 [1]	IC50 (NCI-H460 [2])	IC50 (A549)	IC50 (T-24)	IC50 (L02)	IC50 [3]	Activity (NCI-H460 [4])	IC50 [5]	Ratio IC50 [6]	IC50 (HepG2)	IC50 [7]	Ratio IC50 [8]
COc1ccc(NC(=O)[C@]23CC[C@@H](C)[C@H](C)[C@H]2C2=CC[C@@H]4[C@@]5(C)CCC(=O)C(C)(C)[C@@H]5CC[C@@]4(C)[C@]2(C)CC3)cc1OC	32.5 µM	28.4 µM	30.2 µM	38.7 µM	37.3 µM	> 50 µM	> 20 µM	< 5%					
COc1cccc(NC(=O)[C@]23CC[C@@H](C)[C@H](C)[C@H]2C2=CC[C@@H]4[C@@]5(C)CC[C@H](OC(C)=O)C(C)(C)[C@@H]5CC[C@@]4(C)[C@]2(C)CC3)c1	> 50 µM	> 50 µM	> 50 µM	> 50 µM	> 50 µM	> 50 µM							
COc1cc(NC(=O)[C@]23CC[C@@H](C)[C@H](C)[C@H]2C2=CC[C@@H]4[C@@]5(C)CC[C@H](OC(C)=O)C(C)(C)[C@@H]5CC[C@@]4(C)[C@]2(C)CC3)cc(OC)c1OC	37.2 µM	28.7 µM	21.1 µM	36.5 µM	30.5 µM	> 50 µM	14.8 µM	< 5%					
COc1cccc(NC(=O)COC(=O)[C@]23CC[C@@H](C)[C@H](C)[C@H]2C2=CC[C@@H]4[C@@]5(C)CCC(=O)C(C)(C)[C@@H]5CC[C@@]4(C)[C@]2(C)CC3)c1	> 50 µM	> 50 µM	> 50 µM	> 50 µM	> 50 µM	> 50 µM							
COc1cc(NC(=O)COC(=O)[C@]23CC[C@@H](C)[C@H](C)[C@H]2C2=CC[C@@H]4[C@@]5(C)CCC(=O)C(C)(C)[C@@H]5CC[C@@]4(C)[C@]2(C)CC3)cc(OC)c1OC	38.7 µM	27.9 µM	39.6 µM	35.8 µM	37.8 µM	> 50 µM	> 20 µM	< 5%					
C[C@H]1[C@H](C)CC[C@]2(C(=O)O)CC[C@]3(C)C(=CC[C@@H]4[C@@]5(C)CC[C@H](O)C(C)(C)[C@@H]5CC[C@]43C)[C@H]12 [URSOLIC ACID]	27.6 µM	30.2 µM	32.2 µM			> 50 µM	> 20 µM	< 5%					
COc1ccc(NC(=O)COC(=O)[C@]23CC[C@@H](C)[C@H](C)[C@H]2C2=CC[C@@H]4[C@@]5(C)CCC(=O)C(C)(C)[C@@H]5CC[C@@]4(C)[C@]2(C)CC3)cc1	27.9 µM	19.4 µM	17.6 µM	24.6 µM	26.2 µM	> 50 µM	16 µM	< 5%					
CC(=O)O[C@H]1CC[C@]2(C)[C@H]3CC=C4[C@@H]5[C@@H](C)[C@H](C)CC[C@]5(C(=O)N5CCN(C)CC5)CC[C@@]4(C)[C@]3(C)CC[C@H]2C1(C)C	21.6 µM	29.2 µM	21.2 µM	24.2 µM	25.4 µM	> 50 µM	4.8 µM	< 5%	49.7 µM	2.35	27 µM	> 50 µM	
Cc1cccc(NC(=O)[C@]23CC[C@@H](C)[C@H](C)[C@H]2C2=CC[C@@H]4[C@@]5(C)CCC(=O)C(C)(C)[C@@H]5CC[C@@]4(C)[C@]2(C)CC3)c1	> 50 µM	> 50 µM	> 50 µM	> 50 µM	> 50 µM	> 50 µM							
COc1ccc(NC(=O)[C@]23CC[C@@H](C)[C@H](C)[C@H]2C2=CC[C@@H]4[C@@]5(C)CC[C@H](OC(C)=O)C(C)(C)[C@@H]5CC[C@@]4(C)[C@]2(C)CC3)cc1	25.2 µM	13.7 µM	10.6 µM	31.1 µM	23.8 µM	> 50 µM	3.64 µM	< 5%	22.6 µM	2.12	24.5 µM	47.1 µM	1.92
CC[C@@]1(O)C(=O)OCc2c1cc1n(c2=O)Cc2cc3cc(O)ccc3nc2-1 [HYDROXYCAMPTOTHECIN]		12.6 µM	16.6 µM	2.75 µM		12.8 µM							
Cc1ccccc1NC(=O)COC(=O)[C@]12CC[C@@H](C)[C@H](C)[C@H]1C1=CC[C@@H]3[C@@]4(C)CCC(=O)C(C)(C)[C@@H]4CC[C@@]3(C)[C@]1(C)CC2	16.2 µM	18.7 µM	14 µM	16.2 µM	17.8 µM	> 50 µM	16.2 µM	< 5%					
COc1ccc(NC(=O)[C@]23CC[C@@H](C)[C@H](C)[C@H]2C2=CC[C@@H]4[C@@]5(C)CC[C@H](OC(C)=O)C(C)(C)[C@@H]5CC[C@@]4(C)[C@]2(C)CC3)cc1OC	27.8 µM	12.9 µM	11.9 µM	22.9 µM	24.7 µM	> 50 µM	10.1 µM	< 5%					
CC(=O)O[C@H]1CC[C@]2(C)[C@H]3CC=C4[C@@H]5[C@@H](C)[C@H](C)CC[C@]5(C(=O)Nc5cccc(C)c5)CC[C@@]4(C)[C@]3(C)CC[C@H]2C1(C)C	> 50 µM	> 50 µM	> 50 µM	> 50 µM	> 50 µM	> 50 µM							
COc1cc(NC(=O)[C@]23CC[C@@H](C)[C@H](C)[C@H]2C2=CC[C@@H]4[C@@]5(C)CCC(=O)C(C)(C)[C@@H]5CC[C@@]4(C)[C@]2(C)CC3)cc(OC)c1OC	40.1 µM	29.9 µM	34.3 µM	41.2 µM	39.8 µM	> 50 µM	> 20 µM	< 5%					
Cc1ccc(NC(=O)[C@]23CC[C@@H](C)[C@H](C)[C@H]2C2=CC[C@@H]4[C@@]5(C)CCC(=O)C(C)(C)[C@@H]5CC[C@@]4(C)[C@]2(C)CC3)cc1C	21.4 µM	22.5 µM	19.4 µM	20.9 µM	24.6 µM	> 50 µM	15.2 µM	< 5%					
COc1cccc2c1C(=O)c1c(O)c3c(c(O)c1C2=O)C[C@@](O)(C(=O)CO)C[C@@H]3O[C@H]1C[C@H](N)[C@H](O)[C@H](C)O1 [DOXORUBICIN]									> 50 µM		6.91 µM	> 50 µM	
Cc1cccc(NC(=O)COC(=O)[C@]23CC[C@@H](C)[C@H](C)[C@H]2C2=CC[C@@H]4[C@@]5(C)CCC(=O)C(C)(C)[C@@H]5CC[C@@]4(C)[C@]2(C)CC3)c1	> 50 µM	> 50 µM	> 50 µM	> 50 µM	> 50 µM	> 50 µM							
COc1ccc(NC(=O)COC(=O)[C@]23CC[C@@H](C)[C@H](C)[C@H]2C2=CC[C@@H]4[C@@]5(C)CCC(=O)C(C)(C)[C@@H]5CC[C@@]4(C)[C@]2(C)CC3)cc1OC	38.2 µM	18.9 µM	22.8 µM	35.2 µM	27.7 µM	> 50 µM	> 20 µM	< 5%					
C[C@H]1[C@H](C)CC[C@]2(C(=O)OCC(=O)Nc3ccccc3)CC[C@]3(C)C(=CC[C@@H]4[C@@]5(C)CCC(=O)C(C)(C)[C@@H]5CC[C@]43C)[C@H]12	16.1 µM	16.3 µM	13.8 µM	14.1 µM	16 µM	> 50 µM	10.3 µM	< 5%	26.6 µM	1.94	24.2 µM	> 50 µM	
COc1ccc(NC(=O)[C@]23CC[C@@H](C)[C@H](C)[C@H]2C2=CC[C@@H]4[C@@]5(C)CCC(=O)C(C)(C)[C@@H]5CC[C@@]4(C)[C@]2(C)CC3)cc1	29.7 µM	21.1 µM	28.1 µM	39.9 µM	32.5 µM	> 50 µM	> 20 µM	< 5%					
C[C@H]1[C@H](C)CC[C@]2(C(=O)N3CCN(C)CC3)CC[C@]3(C)C(=CC[C@@H]4[C@@]5(C)CCC(=O)C(C)(C)[C@@H]5CC[C@]43C)[C@H]12	25.6 µM	22.4 µM	19.2 µM	23.4 µM	27.2 µM	> 50 µM	15.5 µM	< 5%					
